The values that follow come from ChEMBL document CHEMBL3400077 (Bioorg Med Chem Lett, 2015).

For assay [1], the target named is T1, Monoglyceride lipase (Homo sapiens, UniProt Q99685).
T1 sequence (Q99685 whole entry): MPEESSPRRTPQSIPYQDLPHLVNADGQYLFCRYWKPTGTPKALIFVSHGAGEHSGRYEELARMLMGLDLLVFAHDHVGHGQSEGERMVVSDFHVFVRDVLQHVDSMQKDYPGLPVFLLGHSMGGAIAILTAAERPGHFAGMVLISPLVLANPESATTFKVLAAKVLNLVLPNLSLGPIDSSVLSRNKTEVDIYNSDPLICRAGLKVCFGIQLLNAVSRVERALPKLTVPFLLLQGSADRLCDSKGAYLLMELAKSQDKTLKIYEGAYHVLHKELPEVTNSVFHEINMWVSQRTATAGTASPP
The assay can be described thus: Inhibition of human recombinant MAGL using 2-arachidonoylglycerol substrate assessed as arachidonic acid by HPLC analysis.

The target in assay [2] is T2, Monoglyceride lipase (Homo sapiens) (UniProt Q99685).
T2 sequence (whole entry): T1 sequence (Q99685 whole entry)
The assay can be described thus: Inhibition of human recombinant MAGL using 2-arachidonoylglycerol substrate assessed as arachidonic acid at 10 uM by HPLC analysis. The procedure, abridged: (§1)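 Human recombinant enzyme screened at a single test concentration; percent inhibition is the mean of two independent experiments, each run in duplicate.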

Assay [3] addresses T3, Fatty-acid amide hydrolase 1 (Homo sapiens) (UniProt O00519).
T3 sequence (whole entry): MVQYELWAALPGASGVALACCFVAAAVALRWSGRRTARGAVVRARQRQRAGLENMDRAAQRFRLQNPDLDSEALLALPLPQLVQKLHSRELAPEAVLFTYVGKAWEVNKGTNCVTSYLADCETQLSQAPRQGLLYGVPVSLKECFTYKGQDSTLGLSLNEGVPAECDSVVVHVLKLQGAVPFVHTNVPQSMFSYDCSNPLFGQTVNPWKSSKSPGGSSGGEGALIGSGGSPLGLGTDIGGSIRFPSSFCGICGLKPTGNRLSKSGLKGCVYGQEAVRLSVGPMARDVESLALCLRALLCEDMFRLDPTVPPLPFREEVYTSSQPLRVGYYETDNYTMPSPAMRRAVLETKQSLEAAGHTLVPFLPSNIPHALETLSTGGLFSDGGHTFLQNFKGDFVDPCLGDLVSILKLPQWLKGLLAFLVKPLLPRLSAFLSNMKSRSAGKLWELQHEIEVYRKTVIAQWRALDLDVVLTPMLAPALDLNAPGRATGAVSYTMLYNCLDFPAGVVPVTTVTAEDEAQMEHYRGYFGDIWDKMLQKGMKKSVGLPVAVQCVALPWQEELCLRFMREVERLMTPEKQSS
The assay can be described thus: Inhibition of human FAAH using [ethanolamine 1-3H] substrate assessed as radioactivity at 10 uM by liquid scintillation counting analysis. The procedure, abridged: as §1

Assay [4] addresses T4, Fatty-acid amide hydrolase 1 (Homo sapiens, UniProt O00519).
T4 sequence (O00519 whole entry): T3 sequence (whole entry)
The assay is described as follows: Inhibition of human FAAH using [ethanolamine 1-3H] substrate assessed as radioactivity by liquid scintillation counting analysis.

For assay [5], the target named is T5, Monoacylglycerol lipase ABHD6 (Homo sapiens, UniProt Q9BV23).
T5 sequence (Q9BV23 whole entry): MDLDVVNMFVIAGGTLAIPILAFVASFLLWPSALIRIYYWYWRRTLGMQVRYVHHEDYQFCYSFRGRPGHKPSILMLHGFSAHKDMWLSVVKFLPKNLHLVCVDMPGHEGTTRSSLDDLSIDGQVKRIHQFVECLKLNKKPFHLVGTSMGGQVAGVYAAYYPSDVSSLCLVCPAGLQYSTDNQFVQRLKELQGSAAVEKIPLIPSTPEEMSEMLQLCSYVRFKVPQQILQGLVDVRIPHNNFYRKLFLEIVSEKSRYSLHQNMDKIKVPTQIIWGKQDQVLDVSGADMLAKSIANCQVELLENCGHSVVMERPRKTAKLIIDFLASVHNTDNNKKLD
The assay is described as follows: Inhibition of human ABHD6 containing pCMV6-AC-hABHD6 transfected into HEK293 cells. The format is cell-based.

The target in assay [6] is T6, Lysophosphatidylserine lipase ABHD12 (Homo sapiens) (UniProt Q8N2K0).
T6 sequence (whole entry): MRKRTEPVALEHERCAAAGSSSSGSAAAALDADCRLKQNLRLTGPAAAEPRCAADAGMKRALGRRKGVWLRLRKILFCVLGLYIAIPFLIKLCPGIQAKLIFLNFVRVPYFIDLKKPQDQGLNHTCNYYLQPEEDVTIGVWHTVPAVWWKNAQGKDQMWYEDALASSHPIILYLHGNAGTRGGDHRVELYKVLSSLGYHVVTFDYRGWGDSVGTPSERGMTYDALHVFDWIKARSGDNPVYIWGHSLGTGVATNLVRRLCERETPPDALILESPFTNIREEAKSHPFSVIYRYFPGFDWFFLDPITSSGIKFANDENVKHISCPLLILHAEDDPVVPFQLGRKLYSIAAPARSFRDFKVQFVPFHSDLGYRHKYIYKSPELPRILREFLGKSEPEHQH
The assay can be described thus: Inhibition of human ABHD12 containing pCMV6-XL4-hABHD12 transfected into HEK293 cells at 10 uM. The format is cell-based.

Assay [7] has as its target Cannabinoid receptor 1 (Rattus norvegicus) (UniProt P20272). The assay can be described thus: Agonist activity at rat cerebellar membrane cannabinoid CB1 receptor assessed as [35S]GTPgammaS binding relative to control. The format is functional. The procedure, abridged:
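[35S]GTPγS binding in rat cerebellar membranes, test compound alone at a single concentration. Read-out is % of basal binding, mean (range), n = 2.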
Background: GTPγS resists hydrolysis and so accumulates on activated G proteins.

Assay [8] addresses Cannabinoid receptor 2 (Homo sapiens) (UniProt P34972). The assay is described as follows: Agonist activity at human cannabinoid CB2 receptor introduced into CHO cells assessed as [35S]GTPgammaS binding relative to control. The format is functional, cell-based. The method in brief:
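[35S]GTPγS binding in membranes from CHO cells expressing hCB2R, test compound alone. Read-out is % of basal binding, mean (range), n = 2.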

For assay [9], the target named is Cannabinoid receptor 1 (Rattus norvegicus) (UniProt P20272). The assay is described as follows: Antagonist activity at rat cerebellar membrane cannabinoid CB1 receptor assessed as HU210-evoked [35S]GTPgammaS binding response relative to control. The format is functional. On the set-up: scale not given: the % may be the effect or the level left. The procedure, abridged: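 [35S]GTPγS binding in rat cerebellar membranes, test compound co-incubated with HU210 agonist. Expressed as % of the HU210-evoked response, mean (range), n = 2.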

Assay [10] addresses Histamine H1 receptor (Cavia porcellus, UniProt P31389). The assay is described as follows: Antagonist activity at histamine H1 receptor in guinea pig jejunum assessed as reduction in histamine-induced contractions. The following applies: read-out: pA2 (converted).
In assay [11] the target is T1, Monoglyceride lipase. The assay can be described thus: Reversible inhibition of human recombinant MAGL using 2-arachidonoylglycerol substrate assessed as arachidonic acid after 10 mins by HPLC analysis.
The target in assay [12] is T1, Monoglyceride lipase. The assay is described as follows: Reversible inhibition of human recombinant MAGL using 2-arachidonoylglycerol substrate assessed as arachidonic acid after 30 mins by HPLC analysis.
In assay [13] the target is T1, Monoglyceride lipase. The assay is described as follows: Reversible inhibition of human recombinant MAGL using 2-arachidonoylglycerol substrate assessed as arachidonic acid after 60 mins by HPLC analysis.
For assay [14], the target named is T1, Monoglyceride lipase. The assay is described as follows: Reversible inhibition of human recombinant MAGL using 2-arachidonoylglycerol substrate assessed as arachidonic acid after 90 mins by HPLC analysis.

The source made the active and inactive calls. No cut-off for these calls is given here.

Histamine H1 receptor, sequence (P31389 whole entry): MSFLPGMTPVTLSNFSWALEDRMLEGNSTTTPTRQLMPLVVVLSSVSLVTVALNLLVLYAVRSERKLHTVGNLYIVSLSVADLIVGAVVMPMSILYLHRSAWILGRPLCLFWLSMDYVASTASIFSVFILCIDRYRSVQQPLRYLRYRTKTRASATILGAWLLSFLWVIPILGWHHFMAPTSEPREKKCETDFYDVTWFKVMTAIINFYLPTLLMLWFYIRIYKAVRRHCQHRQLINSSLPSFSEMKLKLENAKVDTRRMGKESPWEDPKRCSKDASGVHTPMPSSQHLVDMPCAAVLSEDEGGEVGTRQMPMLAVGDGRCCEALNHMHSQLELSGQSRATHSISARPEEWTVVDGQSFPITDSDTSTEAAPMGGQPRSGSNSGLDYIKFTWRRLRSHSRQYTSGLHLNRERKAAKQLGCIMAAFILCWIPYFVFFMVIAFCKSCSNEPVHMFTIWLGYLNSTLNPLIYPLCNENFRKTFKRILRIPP
Cannabinoid receptor 1 (Rattus norvegicus), sequence (P20272 whole entry): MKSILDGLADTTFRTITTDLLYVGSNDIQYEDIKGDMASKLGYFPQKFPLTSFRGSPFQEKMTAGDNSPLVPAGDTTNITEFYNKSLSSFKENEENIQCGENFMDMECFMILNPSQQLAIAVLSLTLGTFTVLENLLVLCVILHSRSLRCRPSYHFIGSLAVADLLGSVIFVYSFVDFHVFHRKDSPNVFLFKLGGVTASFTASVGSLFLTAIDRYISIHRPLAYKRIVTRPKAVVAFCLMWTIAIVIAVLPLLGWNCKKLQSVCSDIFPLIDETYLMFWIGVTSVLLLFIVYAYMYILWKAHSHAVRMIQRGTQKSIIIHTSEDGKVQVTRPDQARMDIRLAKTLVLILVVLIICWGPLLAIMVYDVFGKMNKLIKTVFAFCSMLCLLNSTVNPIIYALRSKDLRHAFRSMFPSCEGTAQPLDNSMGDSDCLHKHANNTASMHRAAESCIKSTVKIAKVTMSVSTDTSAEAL
Cannabinoid receptor 2 (Homo sapiens), sequence (P34972 whole entry): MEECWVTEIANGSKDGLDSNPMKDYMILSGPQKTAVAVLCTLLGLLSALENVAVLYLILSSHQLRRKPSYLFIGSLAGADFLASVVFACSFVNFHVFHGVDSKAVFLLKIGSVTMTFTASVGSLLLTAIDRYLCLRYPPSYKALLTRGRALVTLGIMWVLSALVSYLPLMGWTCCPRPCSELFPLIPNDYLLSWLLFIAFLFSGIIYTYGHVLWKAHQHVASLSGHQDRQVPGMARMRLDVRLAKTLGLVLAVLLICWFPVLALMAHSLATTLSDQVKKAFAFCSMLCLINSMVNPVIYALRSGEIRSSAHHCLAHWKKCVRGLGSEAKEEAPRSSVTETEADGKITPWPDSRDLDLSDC

Broadly, the IC50 is the concentration at which inhibition is half-maximal. Consider `O=C(N1CCC(C(c2ccc3c(c2)OCO3)c2ccc3c(c2)OCO3)CC1)n1cncn1`, for which, in assay [1], the IC50 amounted to 0.36 nM.

For orientation: inhibition means the share of the control response that was lost under treatment. On to `O=C(Oc1ccc([N+](=O)[O-])cc1)N1CCC(=C2c3ccc(Cl)cc3CCc3cccnc32)CC1`, for which the inhibition in assay [2] is 27%; in assay [3], 6%.

For `CN(C(=O)N1CCC(=C2c3ccc(Cl)cc3CCc3cccnc32)CC1)c1ccccc1`, in assay [2], the inhibition entry is “inactive”. In addition, the inhibition in [3] was found to be 11%.

As to `O=C(N1CCC(=C2c3ccc(Cl)cc3CCc3cccnc32)CC1)n1nnc2ccccc21`, the IC50 in assay [1] is 208 nM. In assay [3], the inhibition came out at 22%.

For `CN(C(=O)N1CCC(=C2c3ccc(Cl)cc3CCc3cccnc32)CC1)C1CCCCC1`, the inhibition entry in assay [2] and in assay [3] was “inactive” in each case.

For the compound `O=C(Oc1ccc([N+](=O)[O-])cc1[N+](=O)[O-])N1CCC(=C2c3ccc(Cl)cc3CCc3cccnc32)CC1`, the inhibition entry in [2] is “inactive”. Besides, the inhibition in [3] worked out at 14%.

Regarding `O=C(ON1C(=O)CCC1=O)N1CCC(=C2c3ccc(Cl)cc3CCc3cccnc32)CC1`, in assay [1], the IC50 stood at 2570 nM. For the same compound, the inhibition in assay [3] was 12%.

`O=C(N1CCC(=C2c3ccc(Cl)cc3CCc3cccnc32)CC1)n1ccnc1`: the inhibition result in assay [2] was “inactive”. In addition, in [3], the inhibition came out at 7%.

As to `CCOC(=O)N1CCC(=C2c3ccc(Cl)cc3CCc3cccnc32)CC1`, the inhibition entry in [2] was “inactive”. The inhibition in assay [3] was determined as 11%.

With `O=[N+]([O-])c1ccc(SC(=S)N2CCC(=C3c4ccc(Cl)cc4CCc4cccnc43)CC2)c([N+](=O)[O-])c1`, the inhibition in assay [2] was 14%; in [3] it was 12%.

Consider `O=C(N1CCC(=C2c3ccc(Cl)cc3CCc3cccnc32)CC1)n1cncn1`, for which the IC50 in assay [1] is 46 nM; in assay [4], 7240 nM; in assay [5], 1780 nM; in assay [11], 209 nM; in assay [12] it was 224 nM; in [13] it was 257 nM. Besides, the IC50 in [14] is 309 nM. Besides, the inhibition result in assay [6] is “inactive”. Further, the Activity in [7] is 90%; in assay [8], 101%; in assay [9], 80%. In addition, the Kb in [10] was 155 nM.

Regarding `O=C(N1CCC(=C2c3ccc(Cl)cc3CCc3cccnc32)CC1)n1nnc2ncccc21`, the IC50 in assay [1] was 98 nM. Further, the inhibition in [3] came out at 30%.

With `O=C(OC(C(F)(F)F)C(F)(F)F)N1CCC(=C2c3ccc(Cl)cc3CCc3cccnc32)CC1`, in assay [1], the IC50 amounted to 645 nM. For the same compound, the inhibition in assay [3] came out at 15%.

With `O=C(N1CCC(=C2c3ccccc3C=Cc3ccccc32)CC1)n1cncn1`, the IC50 in assay [1] amounted to 47 nM; in assay [4] it was 6910 nM; in [5], 750 nM. Further, in assay [6], the inhibition entry was “inactive”. Moreover, the Kb in assay [10] was 316 nM.

Take `O=C(NC1CCCCC1)N1CCC(=C2c3ccc(Cl)cc3CCc3cccnc32)CC1`: the inhibition entry in [2] was “inactive”. Moreover, the inhibition in assay [3] was 9%.
